# Assay results gathered from unrelated publications.
# MAPK10: Mitogen-activated protein kinase 10 (MAPK10, Homo sapiens, UniProt P53779)
# Oprd1: Delta-type opioid receptor (Oprd1, Rattus norvegicus, UniProt P33533)
# CDK2 with cyclin A2: Cyclin-dependent kinase 2, with cyclin A2 (CDK2, Homo sapiens, UniProt P24941)
# ST14: Suppressor of tumorigenicity 14 protein (ST14, Homo sapiens, UniProt Q9Y5Y6)
Structure (SMILES),target,assay,conditions,measurement,value
COc1cc(-c2cncc3c2CN(C)Cc2cc(N4CCNCC4)ccc2-3)cc(OC)c1OC,"Cyclin-dependent kinase 2, with cyclin E (CDK2, Homo sapiens, UniProt P24941)","enzyme activity, inhibitor",1 µM,remaining activity,107%
Cc1cc(NC(=O)c2cccc(NC(=O)/C=C/CN(C)C)c2)ccc1Nc1nccc(-c2cccnc2)n1,MAPK10,"binding, competition with immobilised ligand",1 µM,remaining binding,0%
COc1ccc2[nH]c3c(c2c1)[C@H]1C[C@@H]([C@H]3C)N(Cc2ccccc2)C[C@]1(C)O,Oprd1,"ligand displacement, radioligand",1 µM,inhibition,13%
CC(=O)Nc1c(N)nc(SCC(=O)NN)[nH]c1=O,CDK2 with cyclin A2,"enzyme activity, inhibitor",20 nM,inhibition,30.9%
CC(C)C(C)(NC(=O)[C@H](Cc1cscn1)NC(=O)CCc1ccccc1)C(=O)N[C@@H](CCCNC(=N)N)C(=O)c1nc2ccccc2s1 (stereo partly drawn),ST14,"enzyme activity, inhibitor",0.1 µM,remaining activity,83%
COc1ccc(CN2C[C@](C)(O)[C@@H]3C[C@H]2[C@@H](C)c2nc4ccccc4c(-c4ccccc4)c23)cc1,Oprd1,"ligand displacement, radioligand",1 µM,inhibition,0%
C=CC(=O)N1CCC(COCC(=O)N2CCN(c3nc(-c4cnc(N)nc4C(F)F)nc(N4CCOC[C@@H]4C)n3)CC2)CC1,"Mitogen-activated protein kinase kinase kinase kinase 1 (MAP4K1, Homo sapiens, UniProt Q92918)","binding, competition with immobilised ligand",1 µM,remaining binding,100%
CC(C)[C@@H](CC(=O)N[C@@H](CCCNC(=N)N)C(=O)c1nc2ccccc2s1)NC(=O)[C@H](Cc1cscn1)NC(=O)CCc1ccccc1,ST14,"enzyme activity, inhibitor",0.1 µM,remaining activity,81%
CNC(=O)c1cc(Oc2ccc(NC(=O)Nc3ccc(Cl)c(C(F)(F)F)c3)cc2)ccn1,CDK2 with cyclin A2,"enzyme activity, inhibitor",10 nM,inhibition,36.7%
CC[C@@H](C)[C@H](NC(=O)[C@H](Cc1cscn1)NC(=O)CCc1ccccc1)C(=O)N[C@@H](CCCNC(=N)N)C(=O)c1nc2ccccc2s1,ST14,"enzyme activity, inhibitor",0.1 µM,remaining activity,4%
Cc1cc([C@@H](C)Nc2ccccc2C(=O)O)c2nc(N3CCC(F)(F)CC3)c(C#N)c(=O)n2c1,"Tyrosine-protein kinase ZAP-70 (ZAP70, Homo sapiens, UniProt P43403)","binding, competition with immobilised ligand",1 µM,remaining binding,100%
CC(C)(C)[C@H](NC(=O)[C@H](Cc1cscn1)NC(=O)CCc1ccccc1)C(=O)N[C@@H](CCCNC(=N)N)C(=O)c1nc2ccccc2s1,ST14,"enzyme activity, inhibitor",0.1 µM,remaining activity,89%
CNc1ncc2c(/C=C/C(=O)N3CCC(OC)CC3)nn(Cc3cccc(C(F)(F)F)c3)c2n1,MAPK10,"enzyme activity, inhibitor, radiometric",1 µM,remaining activity,87%
C=CCCCCCC(C)(NC(=O)[C@H](Cc1cscn1)NC(=O)CCc1ccccc1)C(=O)N[C@@H](CCCNC(=N)N)C(=O)c1nc2ccccc2s1 (stereo partly drawn),ST14,"enzyme activity, inhibitor",0.1 µM,remaining activity,89%
CC(=O)Nc1c(N)nc(SCC(=O)N/N=C/c2ccc([N+](=O)[O-])cc2)[nH]c1=O,CDK2 with cyclin A2,"enzyme activity, inhibitor",1 µM,inhibition,67.2%
